# SENP1 inh – inhibitors of human SENP1 SUMO protease catalytic domain; Q9P0U3; recombinant SENP1 catalytic domain, CyPet-SUMO1-YPet FRET cleavage; inhibition, % at 10 µM; hit rate 0.21% among 360,000; AID 624204;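 active = inhibition at least 30% at 10 µM, raw YFP signal under a set limit, fluorescence ratio 0.5 to 1.5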;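 note: 0% = enzyme with DMSO and 100% = no enzyme wells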
# Target sequence (Q9P0U3 419-644 limits assumed): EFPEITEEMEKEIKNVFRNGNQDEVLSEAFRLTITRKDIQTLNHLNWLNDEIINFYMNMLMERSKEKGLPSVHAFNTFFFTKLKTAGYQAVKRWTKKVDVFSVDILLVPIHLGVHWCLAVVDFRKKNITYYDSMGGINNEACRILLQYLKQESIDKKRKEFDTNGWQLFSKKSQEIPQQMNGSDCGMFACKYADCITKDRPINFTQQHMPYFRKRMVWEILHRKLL
#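 Controls: no-enzyme wells low, DMSO-plus-enzyme wells high control. Test system: human recombinant His6-tagged SENP1 catalytic domain enzyme. Reagent: SFCypet-SUMO1-SFYpet FRET protein substrate, 25 nM final. Doses: one dose per compound, 10 µM, 0.5% DMSO. Detection: FRET, CFP and YFP emission. Timing: 50 min reaction at room temperature.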
# SENP8 block-1 – blocks human SENP8 cleavage of Nedd8 substrate; Q96LD8; recombinant SENP8, Nedd8 substrate fluorescence; inhibition, % at 20 µM; hit rate 0.64% among 360,000; in the data active = inhibition mostly above about 40%, no sharp cut-off; inactive = mostly below about 27%
# Target sequence (Q96LD8 whole entry, looked up): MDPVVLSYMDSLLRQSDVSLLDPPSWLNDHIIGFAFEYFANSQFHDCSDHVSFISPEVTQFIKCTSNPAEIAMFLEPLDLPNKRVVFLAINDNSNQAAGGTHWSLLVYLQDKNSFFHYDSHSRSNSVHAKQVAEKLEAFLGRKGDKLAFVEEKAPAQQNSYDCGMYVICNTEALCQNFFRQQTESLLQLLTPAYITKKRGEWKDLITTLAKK
# SENP6 block – SENP6 protease inhibition. AID 2599. hit rate 1.8% among 330,000. Recombinant SENP6 catalytic domain, aminoluciferin luminescence. inhibition, % at 10 µM;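 active = inhibition above about 50% at the single tested dose, limit read from the data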;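 note: plate controls were DMSO wells with enzyme for no effect and DMSO wells lacking enzyme for full effect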
# SENP8 block-2 – inhibitors of human SENP8 protease. hit rate 1.2% among 330,000. Q96LD8. purified SENP8, Z-RLRGG-aminoluciferin cleavage, luminescence. inhibition, % at 10 µM; in the data active = inhibition above about 50%
# SENP7 block – blocks the human protease SENP7 | Q9BQF6 | inhibition, % at 5 µM | recombinant SENP7, Z-RLRGG-aminoluciferin luminescence, 40 min | hit rate 1.5% among 330,000;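 active = inhibition above about 50% at the single test dose, limit read from the data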;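 note: plate controls were DMSO with enzyme for no effect and no enzyme buffer wells for full effect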
# SENP8 conf – confirmation of human SENP8 protease inhibitors; hit rate 40% among 6,200; inhibition, % at 12.5 µM; Recombinant SENP8, Z-RLRGG-aminoluciferin luminescence, 60 min; shares compounds with SENP7 block;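 active = mean inhibition across replicates above about 50%, limit read from the data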
# SENP6 confirm – confirmation of human SENP6 protease inhibitors. shares compounds with SENP7 block. recombinant SENP6, Z-RLRGG-aminoluciferin luminescence. inhibition, % at 12.5 µM. hit rate 58% among 6,200
# SENP7 confirm – confirmation of human SENP7 protease inhibitors; shares compounds with SENP7 block; recombinant SENP7, Z-RLRGG-aminoluciferin luminescence, 40 min; inhibition, % at 12.5 µM; hit rate 69% among 6,200; AID 488917
# Casp3 SENP sel – caspase-3 inhibition (SENP selectivity assay); inhibition, % at 12.5 µM; purified caspase-3, Z-DEVD-aminoluciferin luminescence, 60 min; hit rate 60% among 6,200; shares compounds with SENP7 block;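 active = mean inhibition above about 50%, limit read from the data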;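 note: plate controls were enzyme with DMSO for no effect and wells without caspase-3 for full effect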
# Target sequence (P42574 28-227 limits assumed): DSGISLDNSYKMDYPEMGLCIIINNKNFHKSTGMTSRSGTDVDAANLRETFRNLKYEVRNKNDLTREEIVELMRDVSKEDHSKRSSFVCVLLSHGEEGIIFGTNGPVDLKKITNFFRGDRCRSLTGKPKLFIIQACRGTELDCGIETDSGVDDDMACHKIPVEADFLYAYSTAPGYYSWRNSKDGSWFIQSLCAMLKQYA
# SENP luc ctr – interferes with luciferase luminescence in SENP counter-screen. Pre-incubated SENP8/Z-RLRGG-aminoluciferin, luciferase luminescence interference. shares compounds with SENP7 block. hit rate 39% among 6,200. inhibition, % at 12.5 µM;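 active = mean inhibition above about 50% when retested at one dose, limit read from the data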;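 note: plate controls were DMSO wells with completed reaction for no effect and substrate without enzyme for full effect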
# * hit, by the source's call; i = inactive; nt = not tested or not shown. Rows were chosen to be rich in hits. Some 2.5% of all compounds tested hit in one or more screens of this group.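 Rule for the calls, unless noted: active = mean inhibition above about 50% in the one-dose retest (limit read from the data); inactive = the rest.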
SMILES,SENP1 inh,SENP8 block-1,SENP6 block,SENP8 block-2,SENP7 block,SENP8 conf,SENP6 confirm,SENP7 confirm,Casp3 SENP sel,SENP luc ctr
CCOC(=O)c1sc(=NC(=O)c2ccc(C)c(C)c2)n(C)c1C,0,-363,-1,7,-4,nt,nt,nt,nt,nt
O=C(COC(=O)C1CC1)NCc1ccccc1,-3,4,-4,7,-4,nt,nt,nt,nt,nt
CCNc1nc(NOC)nc(OCC#N)n1,3,15,5,3,15,nt,nt,nt,nt,nt
O=C1/C(=C/c2ccccc2)CCC1C1CCCC1 (stereo not drawn),1,15,73*,0,64*,4,6,22,29,23
O=C(Nc1cccnc1)c1ccc2ccccc2c1O,-5,-496,94*,85*,88*,93*,92*,100*,93*,87*
N#Cc1cnn2cc(-c3ncc(C(F)(F)F)cc3Cl)cnc12,-2,-122,-6,0,4,nt,nt,nt,nt,nt
O=c1oc(-c2ccccc2)cc2ccccc12,1,16,nt,nt,nt,nt,nt,nt,nt,nt
O=C(Nc1ccc2c(c1)OCO2)c1cc(Cl)ccn1,4,4,84*,77*,81*,81*,80*,96*,88*,16
CCOc1cc2c(cc1OCC)C(c1ccc(F)cc1)NCC2 (stereo not drawn),1,25,-7,-3,3,nt,nt,nt,nt,nt
CCN(CC(=O)NCCCN1CCOCC1)S(=O)(=O)c1ccc(F)cc1,2,10,-17,-3,-3,nt,nt,nt,nt,nt
CN1C(=O)/C(=C/c2coc3ccc(O)cc3c2=O)SC1=S,10,23,79*,56*,80*,15,20,13,26,4
CCN(CC)c1ccc(/C=N/N2C(=O)c3ccccc3C2=O)cc1,-1,-4,63*,33,45,-6,16,-5,-1,-1
COc1cccc(-c2noc(-c3ccc4c(c3)OCO4)n2)c1,11,-10,92*,89*,101*,90*,88*,95*,92*,14
CCCOc1ccc(-c2nnc(-c3ccco3)o2)cc1,1,-193,-8,78*,87*,4,45,59*,46,15
Cc1cn([C@H]2C[C@H](O)[C@@H](CNC(=O)[C@H](N)Cc3cn(COCc4ccccc4)cn3)O2)c(=O)[nH]c1=O,0,19,nt,nt,nt,nt,nt,nt,nt,nt
COc1cccc(-c2nnc(Nc3nc4c(F)cccc4s3)o2)c1,-31,-278,90*,84*,37,4,84*,2,60*,50*
O=C(/C=C/Nc1ccccc1Br)c1ccccn1,-48,-31,97*,96*,100*,2,100*,103*,97*,89*
CCOC(=O)C1=C(COC(=O)c2ccc([N+](=O)[O-])o2)NC(=O)NC1C (stereo not drawn),-2,37,4,3,-5,nt,nt,nt,nt,nt
COc1ccc(C(=O)N/N=C/C(=O)c2ccccc2)cc1,-2,6,80*,58*,84*,32,72*,92*,79*,30
Cc1ccc2nc(N/C(=N/S(=O)(=O)c3ccc(F)cc3)c3ccccc3)sc2c1,1,-37,8,0,4,nt,nt,nt,nt,nt
Cc1cnc(C(=O)Nc2ccc3c(c2)CCC3)cn1,-2,9,39,12,36,nt,nt,nt,nt,nt
CC(=O)c1ccc(OC2(C)CCN(Cc3ccc4ccccc4c3)C2)cc1 (stereo not drawn),0,7,nt,nt,nt,nt,nt,nt,nt,nt
COc1cc(N=Nc2ccc3ccccc3c2)ccc1O,2,6,97*,94*,95*,94*,96*,101*,73*,94*
O=C1NC(=S)S/C1=C\c1ccc2ccccc2c1,5,18,90*,88*,10,26,50*,38,24,21
COc1ccc(/C=C2/SC(=S)N(NS(=O)(=O)c3ccccc3)C2=O)cc1,1,20,27,10,6,nt,nt,nt,nt,nt
SMILES,SENP1 inh,SENP8 block-1,SENP6 block,SENP8 block-2,SENP7 block,SENP8 conf,SENP6 confirm,SENP7 confirm,Casp3 SENP sel,SENP luc ctr
N/C(=N\OC(=O)C(c1ccccc1)c1ccccc1)c1ccccn1,2,16,-1,-5,1,nt,nt,nt,nt,nt
CCc1ccc(NC2=CC(=O)C(=O)c3ccccc32)cc1,-2,i,26,70*,55*,9,23,12,4,5
CCOc1cc(OCC)cc(C(=O)NCCN2CCC(n3c(=O)[nH]c4ccccc43)CC2)c1,0,19,nt,nt,nt,nt,nt,nt,nt,nt
CCc1ccc(C(=O)NNc2ccc(F)cc2F)cc1,5,6,-3,-4,10,nt,nt,nt,nt,nt
Cc1ccc2c(c1)sc(=NC(=O)c1cccs1)n2C,-147,-409,93*,95*,100*,29,75*,99*,95*,43
O=C(Nc1nnc(Cc2ccc(F)cc2)s1)Nc1ccccc1F,-2,27,-6,-5,3,nt,nt,nt,nt,nt
CCC(=O)NC(=S)Nc1ccc(-c2nc3ccc(C)cc3s2)cc1,-12,-203,-4,8,14,nt,nt,nt,nt,nt
CC1=CN2C(=N)/C(=C/c3ccco3)C(=O)N=C2S1,-2,26,52*,14,38,32,28,71*,74*,2
COc1ccccc1/C=N/Nc1cc(N(C)C)nc(N(C)C)n1,-7,-74,38,22,49,nt,nt,nt,nt,nt
O=C(CCCN1C(=O)/C(=C\c2ccccc2)SC1=S)N1CCOCC1,1,26,36,32,42,nt,nt,nt,nt,nt
Cc1cc2nc(-c3ccc(SCC(=O)Nc4ccc5c(c4)OCCO5)nc3)[nH]c2cc1C,-7,-252,9,-9,31,nt,nt,nt,nt,nt
CCOC(=O)C1CCN(Cc2ccc(O)c(OC)c2)CC1,2,10,96*,2,12,6,0,-2,-2,-1
CCCCC1CCC(c2nc(-c3ccccn3)no2)CC1 (stereo not drawn),3,17,72*,54*,41,11,28,1,25,26
CCOc1ccc(N=NC2C(=O)N(C(N)=S)N=C2C)cc1 (stereo not drawn),5,14,97*,93*,88*,71*,97*,102*,97*,90*
COc1cccc(NC(=O)CSc2nnnn2C2CCCCC2)c1,-1,19,-9,9,-8,nt,nt,nt,nt,nt

# Screening data (PubChem BioAssay)
